The results in this text go back to ChEMBL document CHEMBL5532699, “Design, docking optimization, and evaluation of biotin-PEG4-1,8-naphthalimide as a potent and safe antitumor agent with dual targeting of ferroptosis and DNA” (RSC Med Chem, 2024).

pIC50: −log10 of the molar value. Calls of active or inactive are those of the source. The rule behind the calls is not given here. A value given as a limit tells only on which side of the number the result lay.

As a reminder, the inhibition in vivo is the drop in the measured response relative to a control, in per cent. One may read the pIC50 as the negative decadic logarithm of the IC50, by convention in mol/L. A low value points to a large IC50. In general, half-life refers to the time in which the quantity being followed falls by half.

Data set [1] concerns MGC-803. Description: Antitumor activity against human MGC-803 cells xenografted in nude mouse assessed as tumor inhibition ratio at 12 mg/kg, ip administered once every two days for 21 days relative to control. The format is functional. As to conditions: MGC-803, 504 h, time 21 day. The essentials:
(§1)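 1×10^6 tumor cells injected s.c. into the right flank of nude mice. At mean tumor volume 60–80 mm³, animals randomized to vehicle or treatment groups (n = 6). Compound in 5% v/v DMSO/saline given i.p. every 2 days. Tumor size and weight recorded; volume = lw²/2 from length and width. Body weight tracked as the systemic toxicity index.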
(Xenograft models place foreign cells or tissue in a host animal.)

For data set [2], the system named is MGC-803. Description: Induction of DNA damage in human MGC-803 cells assessed as appearance of long DNA tails at 25 to 100 uM incubated for 24 hrs by comet assay. In kind it is functional, cell-based. The following applies: dose 25-100 µM. The essentials:
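MGC-803 cells exposed 25, 50 or 100 μM for 24 h, mixed 1:8 with low-melt agarose on comet slides, held 1 day at 4°C in dark, lysed 2 h at 4°C. Alkaline unwinding (1 mM EDTA, 300 mM NaOH, pH >13) 45 min at 4°C; electrophoresis in 1 mM EDTA/200 mM NaOH at 25 V, 30 min. Washed in Tris-HCl pH 7.5, PI-stained, imaged by fluorescence microscopy.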

Data set [3] has as its system HCT-116. Description: Antiproliferative activity against human HCT-116 cells incubated for 48 hrs by MTT assay. The format is functional, cell-based. As to conditions: HCT-116, 48 h. In outline: (§2)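 Monolayer cells in DMEM with 10% FBS, penicillin and streptomycin, 37°C, 5% CO2. Exponentially growing cells were seeded in 96-well plates and exposed to compound for 48 h. MTT was then added for 4 h at 37°C. Medium was removed, formazan dissolved in DMSO, and OD read at 490 nm. Each plate had five replicate wells, and assays were repeated three times per line.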
In general terms: Tetrazolium assays rely on reduction of a dye to a coloured formazan, in cell work by metabolically active cells.

Data set [4] relates to MGC-803. Description: Induction of ferroptosis in human MGC-803 cells assessed as increase in mitochondrial membrane density at 5 uM incubated for 24 hrs by TEM analysis. In kind it is functional, cell-based. The essentials: (§3)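 Cell samples prefixed in 3% glutaraldehyde, postfixed in 1% osmium tetroxide, dehydrated through graded acetone (30–100%), embedded in Epon812, cut into 60–90 nm ultrathin sections on copper grids, stained with uranyl acetate 10–15 min and lead citrate 1–2 min at room temperature, examined by TEM.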

The subject of data set [5] is MGC-803. Put plainly: Antitumor activity against human MGC-803 cells xenografted in nude mouse assessed as tumor inhibition ratio at 48 mg/kg, ip administered once every two days for 21 days relative to control. The format is functional. As to conditions: MGC-803, 504 h, time 21 day. The essentials:
as §1

The subject of data set [6] is MGC-803. Description: Antitumor activity against human MGC-803 cells xenografted in nude mouse assessed as tumor inhibition ratio at 24 mg/kg, ip administered once every two days for 21 days relative to control. The format is functional. The following applies: MGC-803, 504 h, time 21 day. The essentials:
as §1

Data set [7] can be described thus: Toxicity in nude mouse xenografted with human MGC-803 cells assessed as pathological changes in lungs at 12 to 48 mg/kg, ip administered once every two days for 21 days by H and E staining based analysis. The format is organism-based. The following applies: in vivo, 504 h, dose 12-48 mg/kg, time 21 day. The essentials:
(§4)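 Nude mice carrying s.c. xenografts (1×10^6 cells, right flank) randomized at 60–80 mm³ (n = 6), dosed i.p. every 2 days in 5% v/v DMSO/saline. Major organs examined by H&E staining at 200× magnification.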

Data set [8] concerns MGC-803. Put plainly: Induction of ferroptosis in human MGC-803 cells assessed as reduction of GPX4 protein expression level at 25 to 50 uM incubated for 24 hrs by Western blot analysis. In kind it is functional, cell-based. The following applies: dose 25-50 µM. In outline:
(§5)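 MGC-803 cells treated 25 or 50 μM for 24 h, lysed in ice-cold 1% SDS/Tris-HCl pH 7.5 buffer with EDTA, NaCl and protease inhibitors, spun 12,000g 18 min. Protein quantified by BCA; 40–50 μg resolved on 10% SDS-PAGE, transferred to PVDF, milk-blocked 2 h, primary antibody overnight, HRP secondary 1 h at RT. ECL detection with densitometry.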
Background: In western blotting, separated proteins are transferred to a membrane and probed.

Data set [9] has as its system MGC-803. Put plainly: Induction of cell cycle arrest in human MGC-803 cells assessed as accumulation of cells at G0/G1 phase at 25 uM incubated for 24 hrs by PI staining based flow cytometry (Rvb=59.09%). In kind it is functional.
In data set [10] the test system is MGC-803. Description: Induction of ferroptosis in human MGC-803 cells assessed as reduction in mitochondrial cristae at 5 uM incubated for 24 hrs by TEM analysis. The format is functional, cell-based. In outline:
as §3

Data set [11] deals with MGC-803. Put plainly: Induction of cell cycle arrest in human MGC-803 cells assessed as accumulation of cells at S phase at 100 uM incubated for 24 hrs by PI staining based flow cytometry (Rvb=28.00%). The format is functional.
Data set [12] in a line: Toxicity in nude mouse xenografted with human U-251 cells assessed as pathological changes in liver at 24 to 48 mg/kg, ip administered once every two days for 21 days by H and E staining based analysis. In kind it is organism-based. The following applies: in vivo, 504 h, dose 24-48 mg/kg, time 21 day. The essentials:
as §4

The nature of data set [13]: Toxicity in nude mouse xenografted with human MGC-803 cells assessed as pathological changes in spleen at 12 to 48 mg/kg, ip administered once every two days for 21 days by H and E staining based analysis. The format is organism-based. The following applies: in vivo, 504 h, dose 12-48 mg/kg, time 21 day. The essentials:
as §4

Data set [14] relates to MGC-803. Put plainly: Induction of cell cycle arrest in human MGC-803 cells assessed as accumulation of cells at G2/M phase at 25 uM incubated for 24 hrs by PI staining based flow cytometry (Rvb=12.91%). In kind it is functional.
A short description of data set [15]: Metabolic stability in male CD-1 mouse liver microsomes assessed as half life at 2 uM incubated for 60 min in the presence of NADPH by LC-MS/MS analysis. The format is ADME, Microsome. The essentials: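 Male CD-1 mouse liver microsomes at 0.5 mg/mL final in 100 mM phosphate buffer, pH 7.4. Mixture was preincubated with 1 mM NADPH (PBS only for the negative control) for 10 min at 37°C. Reaction was started with test compound at 2 µM final. Aliquots were taken at 0.5, 15, 30, 45 and 60 min into cold methanol with internal standard, centrifuged, and the supernatant analysed by LC-MS/MS.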

Data set [16] is described as follows: Toxicity in nude mouse xenografted with human MGC-803 cells assessed as reduction in body weight at 24 to 48 mg/kg, ip administered once every two days for 21 days. As to conditions: in vivo, 504 h, dose 24-48 mg/kg, time 21 day. The format is organism-based. In outline: as §1
The subject of data set [17] is Supercoiled DNA. Put plainly: Binding affinity to supercoiled circular pBR322 plasmid DNA (unknown origin) assessed as DNA intercalation by measuring migration in gel at 25 to 200 uM incubated for 4 hrs by PI and EtBr staining based gel electrophoresis. The format is nucleic-acid assay. The following applies: dose 25-200 µM, in the assay text read “GelRed staining” for “PI and EtBr staining”. In outline:
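0.20 μg pBR322 DNA in relaxation buffer (10 mM Tris, 0.1 mM EDTA, 5 mM MgCl₂, 50 mM KCl, 0.01% BSA, pH 7.5), 20 μL, incubated 4 h at 37°C with or without compound at varied concentrations. Stopped with SDS/bromophenol blue/glycerol loading buffer, run on 0.8% agarose in TAE, stained with GelRed; supercoiled and linear forms scored.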

For data set [18], the system named is MGC-803. Description: Induction of cell cycle arrest at S phase in human MGC-803 cells assessed as decrease in CDK2 protein expression level at 25 to 50 uM incubated for 24 hrs by Western blot analysis. The format is functional, cell-based. As to conditions: dose 25-50 µM. In outline: as §5
Data set [19] relates to T-24. Description: Antiproliferative activity against human T24 cells incubated for 48 hrs by MTT assay. The format is functional, cell-based. The following applies: T-24, 48 h. The essentials:
as §2

In data set [20] the test system is MGC-803. Put plainly: Induction of ferroptosis in human MGC-803 cells assessed as increase in intracellular iron level incubated for 24 hrs by FerroOrange staining based confocal microscopic analysis. In kind it is functional, cell-based. As to conditions: dose 25-50 µM.

In the case of `CN(C)CCN1C(=O)c2cccc3c(N4CCN(C(=O)CCOCCOCCOCCOCCNC(=O)CCCCC5SCC6NC(=O)NC65)CC4)ccc(c23)C1=O` (stereo not given), the inhibition in vivo at 12 mg/kg in data set [1] came out at 29.6%. Further, the result in data set [2], in data set [4], in [8], in [10], in data set [17] and in [18] was Active. Further, the pIC50 in data set [3] and in [19] was < 4.30 throughout. Further, in data set [5], the inhibition in vivo at 48 mg/kg turned out to be 65.5%. Moreover, in [6], the inhibition in vivo at 24 mg/kg is 39.6%. In addition, the Activity result is reported as “Non-Toxic” in [7]; 53.99% in data set [9]; 41.72% in data set [11]; “Non-Toxic” in data set [12]; “Non-Toxic” in [13]; 23.3% in data set [14]. The Activity entry in [16] was “Non-Toxic”; in data set [20], “Dose-Dependent Effect”. Besides, the half-life at 2 µM in data set [15] was found to be 36.6 min.
